Molecules are shown by their SMILES. Calls of active or inactive are those of the source. The rule behind the calls is not given here.

Acetylcholinesterase (Homo sapiens, UniProt P22303), sequence (P22303 whole entry): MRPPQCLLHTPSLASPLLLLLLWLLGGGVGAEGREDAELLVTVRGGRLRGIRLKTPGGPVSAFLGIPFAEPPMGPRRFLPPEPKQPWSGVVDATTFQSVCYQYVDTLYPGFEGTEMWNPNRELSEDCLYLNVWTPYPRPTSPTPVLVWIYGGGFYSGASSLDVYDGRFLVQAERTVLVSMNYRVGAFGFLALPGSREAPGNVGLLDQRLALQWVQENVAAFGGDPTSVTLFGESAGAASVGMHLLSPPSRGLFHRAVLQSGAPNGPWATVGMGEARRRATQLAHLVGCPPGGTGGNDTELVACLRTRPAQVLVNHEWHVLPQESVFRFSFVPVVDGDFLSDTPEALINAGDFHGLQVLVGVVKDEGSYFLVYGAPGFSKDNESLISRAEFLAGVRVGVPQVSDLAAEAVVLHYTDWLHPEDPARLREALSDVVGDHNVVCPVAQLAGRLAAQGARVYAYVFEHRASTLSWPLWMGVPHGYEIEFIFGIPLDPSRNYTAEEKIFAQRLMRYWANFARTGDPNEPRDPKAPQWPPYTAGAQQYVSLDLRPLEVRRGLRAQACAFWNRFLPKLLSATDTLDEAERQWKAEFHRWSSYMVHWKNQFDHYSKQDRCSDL

One experiment has as its system Rattus norvegicus. Description: Antiamnesic activity against scopolamine-induced memory loss in rat assessed as basal latency to reach shock free zone 3 at 0.1 mg/kg, ip. The experiment is classed as functional. To be noted: route intraperitoneal.
As to `C[C@@H]1CCC[C@H](C)N1S(=O)(=O)c1ccc(Cl)cc1`, the Activity amounted to 5 s.

Regarding `C[C@@H]1CCC[C@H](C)N1S(=O)(=O)c1ccc([N+](=O)[O-])cc1`, the Activity was determined as 7 s.

For the compound `C[C@@H]1CCC[C@H](C)N1S(C)(=O)=O`, the Activity was determined as 0.7 s.

`C[C@@H]1CCC[C@H](C)N1S(=O)(=O)c1ccc(C(C)(C)C)cc1`: the Activity is 6 s.

As to `C[C@@H]1CCC[C@H](C)N1S(=O)(=O)c1cccc([N+](=O)[O-])c1`, the Activity is reported as 4 s.

On to `Cc1ccc(S(=O)(=O)N2[C@H](C)CCC[C@@H]2C)cc1`, for which the Activity is reported as 5 s.

For the compound `C[C@@H]1CCC[C@H](C)N1S(=O)(=O)c1cc(Cl)ccc1Cl`, the Activity is on record as 0.8 s.

In the case of `C[C@@H]1CCC[C@H](C)N1S(=O)(=O)c1ccccc1[N+](=O)[O-]`, the Activity was found to be 0.9 s.

As for `C[C@@H]1CCC[C@H](C)N1S(=O)(=O)c1ccccc1`, the Activity stood at 4 s.

A further experiment has as its system Rattus norvegicus. As to the kind of experiment: Antiamnesic effect against scopolamine-induced memory loss in rat assessed as basal latency to reach shock free zone 2 at 0.1 mg/kg, ip. The experiment is classed as functional. Conditions: route intraperitoneal.
On to `C[C@@H]1CCC[C@H](C)N1S(=O)(=O)c1ccc(Cl)cc1`, for which the Activity came out at 8 s.

`C[C@@H]1CCC[C@H](C)N1S(=O)(=O)c1ccc([N+](=O)[O-])cc1`: the Activity was 9 s.

As to `C[C@@H]1CCC[C@H](C)N1S(C)(=O)=O`, the Activity stood at 4 s.

Consider `C[C@@H]1CCC[C@H](C)N1S(=O)(=O)c1ccc(C(C)(C)C)cc1`, for which the Activity is 9 s.

Turning to `C[C@@H]1CCC[C@H](C)N1S(=O)(=O)c1cccc([N+](=O)[O-])c1`, the Activity worked out at 6 s.

As to `Cc1ccc(S(=O)(=O)N2[C@H](C)CCC[C@@H]2C)cc1`, the Activity is given as 8 s.

Consider `C[C@@H]1CCC[C@H](C)N1S(=O)(=O)c1cc(Cl)ccc1Cl`, for which the Activity is reported as 4 s.

As to `C[C@@H]1CCC[C@H](C)N1S(=O)(=O)c1ccccc1[N+](=O)[O-]`, the Activity worked out at 5 s.

In the case of `C[C@@H]1CCC[C@H](C)N1S(=O)(=O)c1ccccc1`, the Activity came to 7 s.

A further experiment concerns the target Acetylcholinesterase (Homo sapiens, UniProt P22303). Description: Inhibition of human serum AChE by Ellman's assay.
Conditions: not given
Turning to `C[C@@H]1CCC[C@H](C)N1S(=O)(=O)c1ccc(Cl)cc1`, 318 nM corresponded to half-maximal inhibition (IC50). In other words, the sub-micromolar range.

For `C[C@@H]1CCC[C@H](C)N1S(=O)(=O)c1ccc([N+](=O)[O-])cc1`, inhibition was half-maximal at 1150 nM (IC50).

For `C[C@@H]1CCC[C@H](C)N1S(C)(=O)=O`, the IC50 worked out at 75 nM.

In turn, `C[C@@H]1CCC[C@H](C)N1S(=O)(=O)c1ccc(C(C)(C)C)cc1` showed an IC50 of 458 nM.

As for `C[C@@H]1CCC[C@H](C)N1S(=O)(=O)c1cccc([N+](=O)[O-])c1`, half-maximal inhibition (IC50) required 192 nM.

Take `Cc1ccc(S(=O)(=O)N2[C@H](C)CCC[C@@H]2C)cc1`: the IC50 amounted to 368 nM.

As for `C[C@@H]1CCC[C@H](C)N1S(=O)(=O)c1cc(Cl)ccc1Cl`, the IC50 was 90 nM.

The compound `C[C@@H]1CCC[C@H](C)N1S(=O)(=O)c1ccccc1[N+](=O)[O-]` yielded an IC50 of 185 nM.

Consider `C[C@@H]1CCC[C@H](C)N1S(=O)(=O)c1ccccc1`, for which the IC50 was determined as 392 nM.

For the next experiment, the system named is Rattus norvegicus. Description: Antiamnesic activity against scopolamine-induced memory loss in rat assessed as reversal of number of mistakes made in 15 min at 0.1 mg/kg, ip. The class given is functional, organism-based.
Conditions: not given
On the set-up: dose 0.1 mg/kg.
Consider `C[C@@H]1CCC[C@H](C)N1S(C)(=O)=O`, for which the result was Active.

Take `C[C@@H]1CCC[C@H](C)N1S(=O)(=O)c1cccc([N+](=O)[O-])c1`: the result was Active.

As to `C[C@@H]1CCC[C@H](C)N1S(=O)(=O)c1cc(Cl)ccc1Cl`, the outcome was Active.

As for `C[C@@H]1CCC[C@H](C)N1S(=O)(=O)c1ccccc1[N+](=O)[O-]`, the outcome was Active.

In another experiment the test system is Rattus norvegicus. Description: Antiamnesic activity against scopolamine-induced memory loss in rat assessed as basal latency to reach shock free zone 1 at 0.1 mg/kg, ip. Conditions: route intraperitoneal. The class given is functional.
For the compound `C[C@@H]1CCC[C@H](C)N1S(=O)(=O)c1ccc(Cl)cc1`, the Activity is 25 s.

Regarding `C[C@@H]1CCC[C@H](C)N1S(=O)(=O)c1ccc([N+](=O)[O-])cc1`, the Activity was 34 s.

For the compound `C[C@@H]1CCC[C@H](C)N1S(C)(=O)=O`, the Activity came out at 20 s.

As to `C[C@@H]1CCC[C@H](C)N1S(=O)(=O)c1ccc(C(C)(C)C)cc1`, the Activity worked out at 28 s.

As to `C[C@@H]1CCC[C@H](C)N1S(=O)(=O)c1cccc([N+](=O)[O-])c1`, the Activity stood at 22 s.

Regarding `Cc1ccc(S(=O)(=O)N2[C@H](C)CCC[C@@H]2C)cc1`, the Activity is on record as 27 s.

`C[C@@H]1CCC[C@H](C)N1S(=O)(=O)c1cc(Cl)ccc1Cl`: the Activity is recorded as 16 s.

As for `C[C@@H]1CCC[C@H](C)N1S(=O)(=O)c1ccccc1[N+](=O)[O-]`, the Activity came out at 17 s.

`C[C@@H]1CCC[C@H](C)N1S(=O)(=O)c1ccccc1`: the Activity stood at 26 s.

The subject of the next experiment is Rattus norvegicus. Description: Antiamnesic activity against scopolamine-induced acquisition memory loss in rat assessed as times of step-down at 0.1 mg/kg, ip by step-down passive avoidance test. To be noted: route intraperitoneal. The class given is functional.
`C[C@@H]1CCC[C@H](C)N1S(=O)(=O)c1ccc(Cl)cc1`: the Activity turned out to be 3 times.

In the case of `C[C@@H]1CCC[C@H](C)N1S(=O)(=O)c1ccc([N+](=O)[O-])cc1`, the Activity was 3 times.

As for `C[C@@H]1CCC[C@H](C)N1S(C)(=O)=O`, the Activity is recorded as 2 times.

Regarding `C[C@@H]1CCC[C@H](C)N1S(=O)(=O)c1ccc(C(C)(C)C)cc1`, the Activity was found to be 4 times.

On to `C[C@@H]1CCC[C@H](C)N1S(=O)(=O)c1cccc([N+](=O)[O-])c1`, for which the Activity amounted to 4 times.

Take `Cc1ccc(S(=O)(=O)N2[C@H](C)CCC[C@@H]2C)cc1`: the Activity came to 4 times.

Consider `C[C@@H]1CCC[C@H](C)N1S(=O)(=O)c1cc(Cl)ccc1Cl`, for which the Activity is listed as 2 times.

Consider `C[C@@H]1CCC[C@H](C)N1S(=O)(=O)c1ccccc1[N+](=O)[O-]`, for which the Activity is 2 times.

As for `C[C@@H]1CCC[C@H](C)N1S(=O)(=O)c1ccccc1`, the Activity came out at 4 times.

In a further experiment the target is Acetylcholinesterase (Electrophorus electricus, UniProt O42275). As to the kind of experiment: Inhibition of electric eel AChE by Ellman's method.
Acetylcholinesterase (Electrophorus electricus, UniProt O42275), sequence (O42275 whole entry): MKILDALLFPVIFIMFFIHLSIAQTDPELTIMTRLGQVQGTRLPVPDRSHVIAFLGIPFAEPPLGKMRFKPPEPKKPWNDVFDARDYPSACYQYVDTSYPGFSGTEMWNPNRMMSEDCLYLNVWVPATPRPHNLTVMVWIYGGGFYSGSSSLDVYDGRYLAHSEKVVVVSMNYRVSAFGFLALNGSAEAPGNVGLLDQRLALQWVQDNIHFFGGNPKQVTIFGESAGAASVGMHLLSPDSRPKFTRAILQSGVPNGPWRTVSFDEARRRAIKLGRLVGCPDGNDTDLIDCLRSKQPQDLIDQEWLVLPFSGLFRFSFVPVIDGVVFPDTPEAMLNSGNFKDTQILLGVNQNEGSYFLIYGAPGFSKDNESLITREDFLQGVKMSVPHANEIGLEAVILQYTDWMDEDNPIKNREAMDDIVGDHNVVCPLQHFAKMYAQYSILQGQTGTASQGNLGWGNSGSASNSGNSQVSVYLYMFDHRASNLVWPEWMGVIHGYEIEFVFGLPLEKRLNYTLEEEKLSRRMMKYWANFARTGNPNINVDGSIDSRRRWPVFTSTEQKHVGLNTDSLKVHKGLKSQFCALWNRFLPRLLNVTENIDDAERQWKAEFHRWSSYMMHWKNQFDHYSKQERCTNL
Conditions: not given
The gist of the method:
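Commercial electric eel enzyme assayed like rat brain AChE: inhibitor, buffer and DTNB preincubated 10 min, acetylthiocholine iodide added, A412 followed each minute over 10 min at 37 °C. Percentage inhibition versus uninhibited activity at varied concentrations; duplicates averaged. Neostigmine reference 25–500 nM.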
Consider `C[C@@H]1CCC[C@H](C)N1S(=O)(=O)c1ccc(Cl)cc1`, for which inhibition was half-maximal at 312 nM (IC50).

In the case of `C[C@@H]1CCC[C@H](C)N1S(=O)(=O)c1ccc([N+](=O)[O-])cc1`, 1210 nM corresponded to half-maximal inhibition (IC50).

`C[C@@H]1CCC[C@H](C)N1S(C)(=O)=O` had an IC50 of 90 nM. Compared with the last compound, the IC50 is about 13-fold lower.

In turn, `C[C@@H]1CCC[C@H](C)N1S(=O)(=O)c1ccc(C(C)(C)C)cc1` showed a 50% inhibitory concentration (IC50) of 450 nM.

Compound `C[C@@H]1CCC[C@H](C)N1S(=O)(=O)c1cccc([N+](=O)[O-])c1` displayed an IC50 of 200 nM.

`Cc1ccc(S(=O)(=O)N2[C@H](C)CCC[C@@H]2C)cc1` yielded a half-maximal inhibitory concentration (IC50) of 365 nM.

Compound `CN(C)C(=O)Oc1cccc([N+](C)(C)C)c1` [NEOSTIGMINE BROMIDE] came in with an IC50 of 53 nM.

Regarding `C[C@@H]1CCC[C@H](C)N1S(=O)(=O)c1cc(Cl)ccc1Cl`, the midpoint of inhibition, the IC50, lay at 81 nM.

For `C[C@@H]1CCC[C@H](C)N1S(=O)(=O)c1ccccc1[N+](=O)[O-]`, the IC50 amounted to 180 nM.

`C[C@@H]1CCC[C@H](C)N1S(=O)(=O)c1ccccc1`: inhibition was half-maximal at 388 nM (IC50).

The target of the next experiment is T1, Acetylcholinesterase (Rattus norvegicus, UniProt P37136).
T1 sequence (P37136 whole entry): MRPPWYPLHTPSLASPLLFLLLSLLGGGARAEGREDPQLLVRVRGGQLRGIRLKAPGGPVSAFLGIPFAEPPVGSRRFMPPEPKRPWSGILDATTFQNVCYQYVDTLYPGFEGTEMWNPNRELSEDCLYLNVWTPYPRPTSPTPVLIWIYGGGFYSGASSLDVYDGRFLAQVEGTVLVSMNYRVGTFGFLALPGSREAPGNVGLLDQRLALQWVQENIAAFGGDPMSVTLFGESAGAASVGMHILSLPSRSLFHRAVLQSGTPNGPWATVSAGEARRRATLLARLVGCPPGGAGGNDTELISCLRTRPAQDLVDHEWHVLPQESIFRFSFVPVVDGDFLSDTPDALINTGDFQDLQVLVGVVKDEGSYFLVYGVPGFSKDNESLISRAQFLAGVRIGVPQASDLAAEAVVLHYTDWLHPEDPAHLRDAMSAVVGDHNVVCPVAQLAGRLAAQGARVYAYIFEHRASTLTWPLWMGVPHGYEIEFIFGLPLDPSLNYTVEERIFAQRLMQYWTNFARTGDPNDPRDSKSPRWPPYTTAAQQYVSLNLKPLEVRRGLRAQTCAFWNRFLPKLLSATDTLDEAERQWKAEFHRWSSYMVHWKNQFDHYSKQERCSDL
Description: Inhibition of Wistar rat brain homogenate AChE by Ellman's assay.
Conditions: not given
In short, it runs like this: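 Enzyme from Wistar rat brain homogenised 5 min in 0.1 M KH2PO4 pH 8; protein by Lowry (BSA standard). Inhibitor preincubated 10 min with enzyme, buffer and DTNB before adding acetylthiocholine iodide (fresh, pH 7 phosphate). A412 read every 1 min for 10 min at 37 °C. Activity as percentage of uninhibited enzyme; duplicates, means reported.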
As to `C[C@@H]1CCC[C@H](C)N1S(=O)(=O)c1ccc(Cl)cc1`, it took 325 nM to reach half-maximal inhibition (IC50). This counts as sub-micromolar.

As to `C[C@@H]1CCC[C@H](C)N1S(=O)(=O)c1ccc([N+](=O)[O-])cc1`, the IC50 stood at 1200 nM. Against the preceding compound, the IC50 is about 3.7-fold higher.

`C[C@@H]1CCC[C@H](C)N1S(C)(=O)=O`: the half-maximal inhibitory concentration (IC50) is 85 nM.

Turning to `C[C@@H]1CCC[C@H](C)N1S(=O)(=O)c1ccc(C(C)(C)C)cc1`, the IC50 worked out at 463 nM.

Compound `C[C@@H]1CCC[C@H](C)N1S(=O)(=O)c1cccc([N+](=O)[O-])c1` came in with an IC50 of 186 nM.

On to `Cc1ccc(S(=O)(=O)N2[C@H](C)CCC[C@@H]2C)cc1`, for which the half-inhibitory concentration (IC50) was 362 nM.

As for `CN(C)C(=O)Oc1cccc([N+](C)(C)C)c1` [NEOSTIGMINE BROMIDE], the IC50 came to 40 nM.

`C[C@@H]1CCC[C@H](C)N1S(=O)(=O)c1cc(Cl)ccc1Cl` returned an IC50 of 75 nM.

`C[C@@H]1CCC[C@H](C)N1S(=O)(=O)c1ccccc1[N+](=O)[O-]`: the IC50 was 195 nM.

Regarding `C[C@@H]1CCC[C@H](C)N1S(=O)(=O)c1ccccc1`, the midpoint of inhibition, the IC50, lay at 362 nM.

The values above are taken from ChEMBL document CHEMBL1154069, “Active site directed docking studies: synthesis and pharmacological evaluation of cis-2,6-dimethyl piperidine sulfonamides as inhibitors of acetylcholinesterase” (Eur J Med Chem, 2009).
